Results from ChEMBL document CHEMBL2412955, “Synthesis and antibacterial activities of N-substituted-glycinyl 1H-1,2,3-triazolyl oxazolidinones” (2013).
Converted amounts (≈) assume the structure as drawn.

Experiments:
Assay type in all cases: functional
Staphylococcus aureus [1] = test: Antibacterial activity against Staphylococcus aureus ATCC 25923 after 18 hrs by […] in presence of human plasma; conditions: ATCC 25923, Plasma
In short: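 To gauge plasma protein binding and/or plasma instability, MIC was determined in Mueller-Hinton broth containing 50% human plasma. Linezolid served as a reference agent. Ratio compares this MIC with the MIC obtained without plasma.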

Staphylococcus aureus [2] = test: Antibacterial activity against Staphylococcus aureus ATCC 25923 after 18 hrs by NCCLS agar dilution method; conditions: ATCC 25923, 18 h
In short: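 Plain Mueller-Hinton agar, agar dilution per NCCLS, concentrations 0.12–64 µg/ml. Test agents in 80% DMSO in water, linezolid in 40% water in ethanol, vancomycin in water. Final inoculum 10^7 CFU/ml, 35 °C for 18 h. MIC = lowest concentration inhibiting visible growth.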

Moraxella catarrhalis [3] = test: Antibacterial activity against Moraxella catarrhalis ATCC 8176 after 18 hrs by NCCLS agar dilution method; conditions: ATCC 8176, 18 h
In short: (§1)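 NCCLS agar dilution on Mueller-Hinton agar with 5% sheep blood added to support growth. Drug dilutions 0.12–64 µg/ml. Test agents in 80% DMSO in water, linezolid in 40% water in ethanol. Final inoculum 10^7 CFU/ml, 18 h at 35 °C. MIC read as the lowest concentration with no visible growth.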

Streptococcus pneumoniae = test: Antibacterial activity against penicillin-resistant Streptococcus pneumoniae after 18 hrs by NCCLS agar dilution method
In short: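 Agar dilution was run on Mueller-Hinton agar supplemented with 5% sheep blood, with drug dilutions from 0.12 to 64 µg/ml. Test compounds were dissolved in 80% DMSO in water. Final inoculum was 10^7 CFU/ml, incubated at 35 °C for 18 h. MIC was the lowest concentration preventing visible growth.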

Haemophilus influenzae = test: Antibacterial activity against Haemophilus influenzae ATCC 49247 after 18 hrs by NCCLS agar dilution method; conditions: ATCC 49247, 18 h; in short: as §1
Escherichia coli = test: Antibacterial activity against Escherichia coli ATCC 25922 after 18 hrs by NCCLS agar dilution method; conditions: ATCC 25922, 18 h
In short: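 Agar dilution per NCCLS on Mueller-Hinton agar, drug dilutions 0.12–64 µg/ml. Linezolid dissolved in 40% water in ethanol, vancomycin in water, test agents in 80% DMSO in water. Inoculum 10^7 CFU/ml (final), incubated 35 °C for 18 h. MIC is the lowest concentration preventing visible growth.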

Enterococcus [4] = test: Antibacterial activity against vancomycin-resistant Enterococcus after 18 hrs by NCCLS agar dilution method
In short: (§2)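 Clinical isolates were tested by agar dilution on Mueller-Hinton agar with drug dilutions from 0.12 to 64 µg/ml. Test compounds were dissolved in 80% DMSO in water. Final inoculum was 10^7 CFU/ml, incubated at 35 °C for 18 h. MIC was the lowest concentration inhibiting visible growth.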

Enterococcus [5] = test: Antibacterial activity against vancomycin-susceptible Enterococcus after 18 hrs by NCCLS agar dilution method; in short: as §2
Staphylococcus [6] = test: Antibacterial activity against methicillin-susceptible coagulase-negative Staphylococcus after 18 hrs by NCCLS agar dilution method; in short: as §2
Staphylococcus [7] = test: Antibacterial activity against methicillin-resistant coagulase-negative Staphylococcus after 18 hrs by NCCLS agar dilution method; in short: as §2
Staphylococcus aureus [8] = test: Antibacterial activity against methicillin-susceptible Staphylococcus aureus after 18 hrs by NCCLS agar dilution method; in short: as §2
Staphylococcus aureus [9] = test: Antibacterial activity against methicillin-resistant Staphylococcus aureus after 18 hrs by NCCLS agar dilution method; in short: as §2
Moraxella catarrhalis [10] = test: Antibacterial activity against Moraxella catarrhalis clinical isolate 3447 after 18 hrs by NCCLS agar dilution method; conditions: clinical isolate 3447, 18 h; in short: as §1
Moraxella catarrhalis [11] = test: Antibacterial activity against Moraxella catarrhalis clinical isolate 2824 after 18 hrs by NCCLS agar dilution method; conditions: clinical isolate 2824, 18 h; in short: as §1
Moraxella catarrhalis [12] = test: Antibacterial activity against Moraxella catarrhalis clinical isolate 255 after 18 hrs by NCCLS agar dilution method; conditions: clinical isolate 255, 18 h; in short: as §1
Moraxella catarrhalis [13] = test: Antibacterial activity against Moraxella catarrhalis clinical isolate 138 after 18 hrs by NCCLS agar dilution method; conditions: clinical isolate 138, 18 h; in short: as §1
Moraxella catarrhalis [14] = test: Antibacterial activity against Moraxella catarrhalis clinical isolate 125 after 18 hrs by NCCLS agar dilution method; conditions: clinical isolate 125, 18 h; in short: as §1
Moraxella catarrhalis [15] = test: Antibacterial activity against Moraxella catarrhalis clinical isolate 112 after 18 hrs by NCCLS agar dilution method; conditions: clinical isolate 112, 18 h; in short: as §1
Moraxella catarrhalis [16] = test: Antibacterial activity against Moraxella catarrhalis clinical isolate 36 after 18 hrs by NCCLS agar dilution method; conditions: clinical isolate 36, 18 h; in short: as §1
Moraxella catarrhalis [17] = test: Antibacterial activity against Moraxella catarrhalis clinical isolate 1 after 18 hrs by NCCLS agar dilution method; conditions: clinical isolate 1, 18 h; in short: as §1

| Compound | MIC (Staphylococcus aureus [1]) [µg/mL] | MIC (Staphylococcus aureus [2]) [µg/mL] | MIC (Moraxella catarrhalis [3]) [µg/mL] | MIC (Streptococcus pneumoniae) [µg/mL] | MIC (Haemophilus influenzae) [µg/mL] | MIC (Escherichia coli) [µg/mL] | MIC (Enterococcus [4]) [µg/mL] | MIC (Enterococcus [5]) [µg/mL] | MIC (Staphylococcus [6]) [µg/mL] | MIC (Staphylococcus [7]) [µg/mL] | MIC (Staphylococcus aureus [8]) [µg/mL] | MIC (Staphylococcus aureus [9]) [µg/mL] | MIC (Moraxella catarrhalis [10]) [µg/mL] | MIC (Moraxella catarrhalis [11]) [µg/mL] | MIC (Moraxella catarrhalis [12]) [µg/mL] | MIC (Moraxella catarrhalis [13]) [µg/mL] | MIC (Moraxella catarrhalis [14]) [µg/mL] | MIC (Moraxella catarrhalis [15]) [µg/mL] | MIC (Moraxella catarrhalis [16]) [µg/mL] | MIC (Moraxella catarrhalis [17]) [µg/mL] |
| --- | --- | --- | --- | --- | --- | --- | --- | --- | --- | --- | --- | --- | --- | --- | --- | --- | --- | --- | --- | --- |
| O=C(NCC(=O)N1CCN(c2ccc(N3C[C@H](Cn4ccnn4)OC3=O)cc2F)CC1)C1CCCO1 (some centres undefined) | 16 | 8 (≈ 16 µM) | 16 (≈ 31.9 µM) | 1 (≈ 1.99 µM) | 32 (≈ 63.8 µM) | > 64 | 8 (≈ 16 µM) | 4 (≈ 7.98 µM) | 4 (≈ 7.98 µM) | 4 (≈ 7.98 µM) | 4 (≈ 7.98 µM) | 4 (≈ 7.98 µM) |  |  |  |  |  |  |  |  |
| Cc1cn(C[C@H]2CN(c3ccc(N4CCN(C(=O)CNC(=O)C5CCCO5)CC4)c(F)c3)C(=O)O2)nn1 (some centres undefined) | 32 | 32 (≈ 62.1 µM) | 32 (≈ 62.1 µM) | 0.5 (≈ 0.97 µM) | 32 (≈ 62.1 µM) | > 64 | 16 (≈ 31 µM) | 16 (≈ 31 µM) | 16 (≈ 31 µM) | 16 (≈ 31 µM) | 16 (≈ 31 µM) | 16 (≈ 31 µM) |  |  |  |  |  |  |  |  |
| O=C(NCC(=O)N1CCN(c2ccc(N3C[C@H](Cn4ccnn4)OC3=O)cc2F)CC1)c1ccccc1 | > 64 | 1 (≈ 1.97 µM) | 32 (≈ 63.1 µM) | 1 (≈ 1.97 µM) | 32 (≈ 63.1 µM) | > 64 | 0.5 (≈ 0.985 µM) | 1 (≈ 1.97 µM) | 0.5 (≈ 0.985 µM) | 0.5 (≈ 0.985 µM) | 0.5 (≈ 0.985 µM) | 0.5 (≈ 0.985 µM) |  |  |  |  |  |  |  |  |
| Cc1cn(C[C@H]2CN(c3ccc(N4CCN(C(=O)CNC(=O)c5cccs5)CC4)c(F)c3)C(=O)O2)nn1 | 8 | 2 (≈ 3.79 µM) | 8 (≈ 15.2 µM) | 0.5 (≈ 0.948 µM) | 16 (≈ 30.3 µM) | > 64 | 1 (≈ 1.9 µM) | 1 (≈ 1.9 µM) | 1 (≈ 1.9 µM) | 1 (≈ 1.9 µM) | 1 (≈ 1.9 µM) | 1 (≈ 1.9 µM) | ≥ 8 | 8 (≈ 15.2 µM) | 8 (≈ 15.2 µM) | 8 (≈ 15.2 µM) | 8 (≈ 15.2 µM) | 8 (≈ 15.2 µM) | 8 (≈ 15.2 µM) | ≥ 8 |
| O=C(NCC(=O)N1CCN(c2ccc(N3C[C@H](Cn4ccnn4)OC3=O)cc2F)CC1)c1ccco1 | 2 | 2 (≈ 4.02 µM) | 16 (≈ 32.2 µM) | 0.25 (≈ 0.503 µM) | 16 (≈ 32.2 µM) | > 64 | 1 (≈ 2.01 µM) | 1 (≈ 2.01 µM) | 1 (≈ 2.01 µM) | 1 (≈ 2.01 µM) | 1 (≈ 2.01 µM) | 1 (≈ 2.01 µM) |  |  |  |  |  |  |  |  |
| Cc1cn(C[C@H]2CN(c3ccc(N4CCN(C(=O)CNC(=O)c5ccco5)CC4)c(F)c3)C(=O)O2)nn1 | 4 | 2 (≈ 3.91 µM) | 8 (≈ 15.6 µM) | 0.5 (≈ 0.977 µM) | 4 (≈ 7.82 µM) | > 64 | 2 (≈ 3.91 µM) | 2 (≈ 3.91 µM) | 2 (≈ 3.91 µM) | 2 (≈ 3.91 µM) | 2 (≈ 3.91 µM) | 2 (≈ 3.91 µM) | > 8 | > 8 | > 8 | > 8 | > 8 | > 8 | > 8 | > 8 |
| O=C(CNS(=O)(=O)c1cccs1)N1CCN(c2ccc(N3C[C@H](Cn4ccnn4)OC3=O)cc2F)CC1 | 32 | 4 (≈ 7.28 µM) | 32 (≈ 58.2 µM) | 1 (≈ 1.82 µM) | ≥ 64 | > 64 | 2 (≈ 3.64 µM) | 2 (≈ 3.64 µM) | 2 (≈ 3.64 µM) | 2 (≈ 3.64 µM) | 2 (≈ 3.64 µM) | 2 (≈ 3.64 µM) |  |  |  |  |  |  |  |  |
| Cc1cn(C[C@H]2CN(c3ccc(N4CCN(C(=O)CNS(=O)(=O)c5cccs5)CC4)c(F)c3)C(=O)O2)nn1 | 32 | 16 (≈ 28.4 µM) | 32 (≈ 56.8 µM) | 2 (≈ 3.55 µM) | 64 (≈ 114 µM) | > 64 | 8 (≈ 14.2 µM) | 8 (≈ 14.2 µM) | 8 (≈ 14.2 µM) | 8 (≈ 14.2 µM) | 8 (≈ 14.2 µM) | 8 (≈ 14.2 µM) |  |  |  |  |  |  |  |  |
| CC(=O)NC[C@H]1CN(c2ccc(N3CCOCC3)c(F)c2)C(=O)O1 [LINEZOLID] |  |  | 8 (≈ 23.7 µM) |  | 8 (≈ 23.7 µM) | > 64 | 0.5 (≈ 1.48 µM) | 0.5 (≈ 1.48 µM) | 0.5 (≈ 1.48 µM) | 0.5 (≈ 1.48 µM) | 0.5 (≈ 1.48 µM) | 0.5 (≈ 1.48 µM) | 8 (≈ 23.7 µM) | 8 (≈ 23.7 µM) | 8 (≈ 23.7 µM) | 8 (≈ 23.7 µM) | 8 (≈ 23.7 µM) | 8 (≈ 23.7 µM) | 8 (≈ 23.7 µM) | 8 (≈ 23.7 µM) |
